Consider two compounds from ChEMBL document CHEMBL4680238, “Novel octapeptide-DTX prodrugs targeting MMP-7 as effective agents for the treatment of colorectal cancer with lower systemic toxicity” (Eur J Med Chem, 2020).

Usually IC50 stands for the point on the concentration scale where inhibition reaches its midpoint. As a reminder, the AUC(0-t) is the area under the concentration-time curve up to a stated or last time point. A word on the LD50: it is the dose at which mortality reaches 50%. As a reminder, the MRT inf is the average time that molecules of a dose stay in the body. As usually defined, the AUC is concentration integrated over time. By half-life is commonly meant how long it takes for the measured level to halve.

The test system of one data set is CCD-18Co. The data set is described as follows: Cytotoxicity against human CCD-18Co cells assessed as reduction in cell viability after 72 hrs by MTT assay. It counts as cell-based. In a few lines: (§1)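 Cells seeded at 5000/well and precultured 1 day. HCT116 grown in McCoy's 5A + 10% FBS; SW620 and HEK293 in DMEM + 10% FBS; CCD18Co in DMEM + 15% FBS. Compounds from 0.1 M DMSO stocks were tested at 10^-10 to 10^-4 mol/L in sixplicate: HCT116 and HEK293 for 48 h, SW620 and CCD18Co for 72 h, at 37 °C, 5% CO2. MTT (5 mg/mL) added for 4 h, then A570 read; IC50 estimated.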

Data set [1] in a line: Drug uptake in BALB/c nude mouse xenografted with human HCT-116 cells assessed as drug level in heart at 5 mg/kg, iv measured up to 24 hrs by LC-MS/MS analysis. Particulars: in vivo; call rule not given here. Type of data set: ADME, organism-based. The method, boiled down:
(§2)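 Male BALB/c nude mice bearing s.c. HCT116 tumours (200-300 mm3), 20 per group. Single tail-vein dose of 5 mg/kg. Five mice per group killed at 0.5, 4, 8 and 24 h and heart-perfused with PBS. Tissues homogenized in saline (4 µL/mg) and precipitated with methanol containing paclitaxel internal standard. Prodrug, released DTX and free DTX measured by LC-MS/MS.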
(In xenograft studies the graft and the host belong to different species.)

Data set [2] in a line: Drug uptake in BALB/c nude mouse xenografted with human HCT-116 cells assessed as drug level in liver at 5 mg/kg, iv measured up to 24 hrs by LC-MS/MS analysis. Type of data set: ADME, organism-based. Particulars: in vivo. In a few lines:
as §2

For data set [3], the system named is HCT-116. The data set can be described thus: Cytotoxicity against human HCT-116 cells assessed as reduction in cell viability after 48 hrs by MTT assay. Type of data set: functional, cell-based. Particulars: HCT-116, 48 h. The method, boiled down: as §1
(In general: Tetrazolium assays rely on reduction of a dye to a coloured formazan, in cell work by metabolically active cells.)

Data set [4] can be described thus: Toxicity in BALB/c nude mouse xenografted with human HCT-116 cells assessed as concentrated nucleus in liver at 5 mg/kg, ip administered once for every 7 days for 14 days by H and E staining based assay. Type of data set: organism-based. The note with it: in vivo, 336 h, time 14 day. The method, boiled down: (§3)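 At the end of the 14-day ip xenograft study (HCT116, BALB/c nude), heart and liver were collected from vehicle and molar-equivalent dose groups. Tissues fixed in 10% formalin in PBS and stained with H&E. Liver examined at 400×, heart at 100×.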

Data set [5] is described as follows: AUC (0 to t) in Sprague-Dawley rat at 5 mg/kg, iv measured up to 72 hrs by LC-MS/MS analysis. It counts as ADME, organism-based. On the set-up: route intravenous, dose 5 mg/kg, time <=72. Particulars: in vivo. The method, boiled down:
(§4)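 Male SD rats (180-200 g), fasted 12 h with free water, n = 3 per group. Single tail-vein dose of 5 mg/kg in 0.5% DMSO/5% castor oil/5% ethanol/89.5% saline. Retro-orbital blood drawn 0.083-72 h with heparin. Plasma protein-precipitated with methanol containing paclitaxel internal standard, then analysed by LC-MS/MS. Parameters from non-compartmental analysis, mean ± SD. For the DTX group, parameters were calculated after converting dose to the molar equivalent of the prodrug.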

Data set [6] in a line: Toxicity in BALB/c nude mouse xenografted with human HCT-116 cells assessed as disordered myocardial fiber in heart at 5 mg/kg, ip administered once for every 7 days for 14 days by H and E staining based assay. It counts as organism-based. The note with it: in vivo, 336 h, time 14 day. The method, boiled down:
as §3

The nature of data set [7]: Toxicity in ip dosed Kunming mouse measured for 14 days. It counts as organism-based. Particulars: in vivo, time 14 day. The method, boiled down: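 Healthy Kunming mice of both sexes, 20 ± 2 g, randomised into 5 groups of 10 matched for weight and size. Compound given once intraperitoneally at 400, 300, 250 or 150 mg/kg in formulation solvent (0.5% DMSO, 5% castor oil, 5% ethanol, 89.5% saline), 0.1 mL per 10 g; vehicle controls received solvent. Deaths recorded daily for 14 days; LD50 by Bliss method.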

Data set [8] can be described thus: Apparent volume of distribution in Sprague-Dawley rat at 5 mg/kg, iv measured up to 72 hrs by LC-MS/MS analysis. It counts as ADME, organism-based. Particulars: in vivo, read-out: Vz. The method, boiled down: as §4
Data set [9] in a line: MRT (0 to infinity) in Sprague-Dawley rat at 5 mg/kg, iv measured up to 72 hrs by LC-MS/MS analysis. It counts as ADME, organism-based. The note with it: in vivo. The method, boiled down: as §4
Data set [10] has as its system HCT-116. The data set can be described thus: Antitumour activity against human HCT-116 cells xenografted in BALB/c nude mouse assessed as tumour growth inhibition at 5 mg/kg, ip administered once for every 7 days for 14 days relative to control. Type of data set: functional. The note with it: HCT-116, ip, 336 h, time 14 day, read-out: TGI. The method, boiled down: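 Male BALB/c nude mice received s.c. HCT116 cells (2 × 10^6 in 0.2 mL PBS). Once tumours reached 100-200 mm3, mice were randomized into groups of six. Dosing was ip, 0.1 mL/10 g, once every 7 days, in DMSO 0.5%/castor oil 5%/ethanol 5%/saline 89.5%; vehicle controls got solvent. Caliper volume V = L×W²×0.52 read every 2-3 days. Tumours excised and weighed on day 14.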

A short description of data set [11]: Drug uptake in BALB/c nude mouse xenografted with human HCT-116 cells assessed as drug level in lung at 5 mg/kg, iv measured up to 24 hrs by LC-MS/MS analysis. The note with it: in vivo. Type of data set: ADME, organism-based. In a few lines:
as §2

A short description of data set [12]: Toxicity in BALB/c nude mouse xenografted with human HCT-116 cells assessed as reduction in body weight at 5 mg/kg, ip administered once for every 7 days for 14 days relative to control. Type of data set: organism-based. On the set-up: scale not given: the % may be the effect or the level left. Particulars: in vivo, 336 h, time 14 day. In a few lines:
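HCT116 s.c. xenografts in male BALB/c nude mice, n = 6 per group. Dosing was ip once every 7 days for 2 weeks in DMSO/castor oil/ethanol/saline; vehicle controls got solvent. Body weight recorded every other day or every three days. Weight loss taken at day 14. Mean ± SD.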

The nature of data set [13]: Drug uptake in BALB/c nude mouse xenografted with human HCT-116 cells assessed as drug level in tumour at 5 mg/kg, iv measured up to 24 hrs by LC-MS/MS analysis. It counts as ADME, organism-based, Neoplasm. Particulars: in vivo. The method, boiled down:
as §2

The nature of data set [14]: AUC (0 to infinity) in Sprague-Dawley rat at 5 mg/kg, iv measured up to 72 hrs by LC-MS/MS analysis. On the set-up: route intravenous, dose 5 mg/kg, time <=72. It counts as ADME, organism-based. The note with it: in vivo, 72 h. The method, boiled down: as §4
Data set [15] can be described thus: Drug uptake in BALB/c nude mouse xenografted with human HCT-116 cells assessed as drug level in spleen at 5 mg/kg, iv measured up to 24 hrs by LC-MS/MS analysis. Type of data set: ADME, organism-based. The note with it: in vivo. The method, boiled down: as §2
A further data set relates to HEK293. The data set can be described thus: Cytotoxicity against HEK293 cells assessed as reduction in cell viability after 48 hrs by MTT assay. It counts as cell-based. The note with it: Homo sapiens, HEK293, 48 h. The method, boiled down: as §1
Data set [16] can be described thus: Toxicity in BALB/c nude mouse xenografted with human HCT-116 cells assessed as inflammatory cell invasion in heart at 5 mg/kg, ip administered once for every 7 days for 14 days by H and E staining based assay. It counts as organism-based. The note with it: in vivo, 336 h, time 14 day. The method, boiled down:
as §3

In the next data set the test system is SW-620. The data set can be described thus: Cytotoxicity against human SW-620 cells assessed as reduction in cell viability after 72 hrs by MTT assay. Type of data set: functional, cell-based. Particulars: SW-620, 72 h. The method, boiled down: as §1
The nature of data set [17]: Apparent clearance in Sprague-Dawley rat at 5 mg/kg, iv measured up to 72 hrs by LC-MS/MS analysis. It counts as ADME, organism-based. Particulars: in vivo, 5 mg/kg, 72 h. In a few lines: as §4
Data set [18] can be described thus: Half life in Sprague-Dawley rat at 5 mg/kg, iv measured up to 72 hrs by LC-MS/MS analysis. Type of data set: ADME, organism-based. Particulars: in vivo. In a few lines:
as §4

The nature of data set [19]: Drug uptake in BALB/c nude mouse xenografted with human HCT-116 cells assessed as drug level in kidney at 5 mg/kg, iv measured up to 24 hrs by LC-MS/MS analysis. Type of data set: ADME, organism-based. The note with it: in vivo. In a few lines:
as §2

Data set [20] in a line: Toxicity in BALB/c nude mouse xenografted with human HCT-116 cells assessed as necrosis in liver at 5 mg/kg, ip administered once for every 7 days for 14 days by H and E staining based assay. It counts as organism-based. Particulars: in vivo, 336 h, time 14 day. In a few lines: as §3

As for `CC(=O)O[C@@]12CO[C@@H]1C[C@H](O)[C@@]1(C)C(=O)[C@H](O)C3=C(C)[C@@H](OC(=O)[C@H](O)[C@@H](NC(=O)OC(C)(C)C)c4ccccc4)C[C@@](O)([C@@H](OC(=O)c4ccccc4)[C@H]21)C3(C)C` [DOCETAXEL ANHYDROUS], the IC50 in the data set with CCD-18Co was 117 µM; with HCT-116 [3], 0.0035 µM; with HEK293, 19.7 µM; with SW-620, 0.02 µM. In addition, the Drug uptake result in [1], in [2], in data set [11], in [13], in data set [15] and in [19] was “Active” in each case. The Activity entry in data set [4] is on record as “Toxic”; in data set [6], “Toxic”; in [12], 13%; in [16], “Toxic”. The compound further showed an exposure AUC(0-t) at 72 h in data set [5] of 0.93 µg·h/mL. In addition, the LD50 at 336 h in data set [7] is 74.1 mg/kg. The Vd in data set [8] was 22.6 L/kg. For the same compound, the MRT inf in data set [9] was found to be 3.76 h. For the same compound, the inhibition in vivo at 5 mg/kg in the data set on HCT-116 [10] is 42.7%. Also, the AUC in [14] came to 0.867 µg·h/mL. Also, in data set [17], the “CL(app)” value is 2.76 L/h/kg. In data set [18], the half-life is 5.75 h.

On to `CC(=O)O[C@@]12CO[C@@H]1C[C@H](O)[C@@]1(C)C(=O)[C@H](O)C3=C(C)[C@@H](OC(=O)[C@H](O)[C@@H](NC(=O)OC(C)(C)C(F)(F)F)c4ccccc4)C[C@@](O)([C@@H](OC(=O)c4cccc(F)c4)[C@H]21)C3(C)C`, for which the IC50 stood at 17.1 µM with CCD-18Co, 0.0001 µM in the data set with HCT-116 [3], 0.36 µM with HEK293 and 0.28 µM in the data set with SW-620. For the same compound, the Activity entry in data set [6] is given as “Toxic”; in data set [12], 9.5%; in data set [16], “Toxic”; in [20], “Toxic”. In addition, in the data set with HCT-116 [10], the inhibition in vivo at 5 mg/kg is 41.9%.
